An excerpt weighted towards active compounds, which were near 2.9% of everything screened.
HTRA1 inhibitor: blocks human HTRA1 serine peptidase; AID 504803; 340,000 tested, 0.5% active; inhibition, % at 5.96 µM; recombinant HTRA1, FP-rhodamine activity-based probe, fluorescence polarization; in the data active = inhibition above about 36%;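 also: 0% = enzyme with DMSO and 100% = wells lacking enzyme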
PRMT1 inh: blocks human protein arginine methyltransferase 1; AID 652257; inhibition, % at 2.79 µM; recombinant PRMT1, activity-based probe fluorescence polarization; Q99873; 370,000 tested, 1.3% active;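 active = inhibition above about 21% made by adding two undisclosed values, limit read from the data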
PAD4 inh: blocks human protein arginine deiminase 4 | Q9UM07 | recombinant PAD4, RCA probe fluorescence polarization | inhibition, % at 6.36 µM | 330,000 tested, 0.41% active;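 active = percent inhibition above a cutoff equal to the mean of all tested compounds plus 3 SD, cut at about 15% in these data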;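 also: 0% = PAD4 with RCA probe and DMSO and 100% = probe without PAD4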
Target sequence (Q9UM07 whole entry, looked up): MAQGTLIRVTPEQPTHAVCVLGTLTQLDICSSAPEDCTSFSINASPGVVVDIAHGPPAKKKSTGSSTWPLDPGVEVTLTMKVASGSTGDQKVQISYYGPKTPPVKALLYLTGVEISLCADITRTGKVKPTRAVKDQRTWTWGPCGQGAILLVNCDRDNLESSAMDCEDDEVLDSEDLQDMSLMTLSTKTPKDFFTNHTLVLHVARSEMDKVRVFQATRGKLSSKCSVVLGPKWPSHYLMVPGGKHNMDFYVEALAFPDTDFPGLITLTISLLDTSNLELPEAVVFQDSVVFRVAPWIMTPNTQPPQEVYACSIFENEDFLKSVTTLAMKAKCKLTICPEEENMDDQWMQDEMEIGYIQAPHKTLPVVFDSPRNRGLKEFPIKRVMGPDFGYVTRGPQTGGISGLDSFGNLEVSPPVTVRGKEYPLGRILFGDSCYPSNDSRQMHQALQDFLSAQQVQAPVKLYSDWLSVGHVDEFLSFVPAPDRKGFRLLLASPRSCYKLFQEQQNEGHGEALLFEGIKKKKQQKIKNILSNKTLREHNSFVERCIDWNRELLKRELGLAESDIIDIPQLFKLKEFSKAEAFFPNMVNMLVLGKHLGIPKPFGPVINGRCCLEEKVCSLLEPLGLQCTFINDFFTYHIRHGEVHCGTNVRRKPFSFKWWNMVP
mABHD4 FP: inhibitors of mouse ABHD4; inhibition, % at 8.92 µM; 370,000 tested, 0.54% active; purified mABHD4, FP-Rh probe fluorescence polarization; Q8VD66; AID 720543;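 active = inhibition exceeding the mean over every tested compound plus 3 SD, cut at about 30% in these data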;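 also: 0% = plate median of compound wells and 100% = S159A mutant with DMSO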
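System: mouse ABHD4 enzyme, wild type / Medium: HEPES pH 7.0, NaCl, Pluronic buffer / Reagent: FP-Rh activity-based fluorescent probe / Control set: S159A mutant high control, sample median low control / Detection: fluorescence polarization with parallel and perpendicular emission, 525/598 nm / Schedule: 45 min + 60 min at 25 °C / Compound dosing: 8.92 µM, single dose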
SIAE inh: human SIAE inhibition, primary screen; 370,000 tested, 0.69% active; inhibition, % at 9.66 µM; SIAE FP-Rh probe binding, fluorescence polarization; Q9HAT2;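 active = inhibition above a cutoff: mean of compounds within the control limits plus 3 SD of those, cut at about 17% in these data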;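 also: 0% = plate median of compound wells and 100% = probe without SIAE protein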
TCR-CD3 inh: inhibitors of human TCR-CD3 interaction; TAMRA-labeled TCR probe fluorescence, biochemical; inhibition, % at 9.4 µM; 360,000 tested, 0.37% active; AID 651800; in the data active = inhibition above about 19%;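 also: recombinant mutant TCR 2C K166C tagged with TAMRA read by polarization; 0% = receptor in buffer alone and 100% = receptor with positive control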
PRMT1 confirm: PRMT1 (human) inhibition, FP confirmation. recombinant His-PRMT1, activity-based probe fluorescence polarization. AID 687036. inhibition, % at 2.79 µM. 3,300 tested, 42% active. shares compounds with PRMT1 inh;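 active = mean inhibition across replicates above the hit cutoff derived for the earlier primary screen, cut at about 22% in these data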
* = called active by the depositor; · = no result shown.

SMILES	HTRA1 inhibitor	PRMT1 inh	PAD4 inh	mABHD4 FP	SIAE inh	TCR-CD3 inh	PRMT1 confirm
O=C(NC1CCCCN(Cc2cccc(Cl)c2)C1=O)c1cccc([N+](=O)[O-])c1 (stereo not given)	·	0	·	-1	3	·	·
Fc1cccc(Cc2c(-c3ccco3)nc3c4ccccc4ccn23)c1	·	30*	·	-6	0	-6	10
COC(=O)[C@]12C[C@H](CC(=O)NCC3CCCCC3)C(=O)N(Cc3ccc(Cl)cc3Cl)C1=C[C@H](C(C)C)O[C@@H]2C1CC1	·	2	·	-10	-4	·	·
O=C1Nc2ccccc2C(=O)C1(Cl)Cc1ccccc1 (stereo not given)	0	93*	-4	3	-5	-2	87*
C[C@H](O)[C@@H]1CN2CCc3ccc(-c4ccc5c(c4)OCO5)cc3[C@@H]2C[C@@H]1N(C)C(=O)c1cccc(Cl)c1	·	1	·	-8	4	-4	·
C[C@H](CO)N1C[C@H](C)[C@H](CN(C)C(=O)Nc2cccc3ccccc23)Oc2ncc(Br)cc2C1=O	·	4	·	6	4	2	·
CCC(C)c1c(O)nc(SCC(=O)Nc2ccccc2)[nH]c1=O (stereo not given)	-2	3	7	-3	4	7	·
COc1ccc(C2CC(c3cccs3)=NN2S(C)(=O)=O)cc1 (stereo not given)	4	0	2	-4	-8	7	·
O=C(NC1CCN(Cc2ccccc2)C1)c1cccc(S(=O)(=O)N2CCOCC2)c1 (stereo not given)	-1	-7	·	2	2	1	·
Cc1nnc(NC(=O)CCSCCC(=O)Nc2nnc(C)s2)s1	-5	29*	0	0	-4	-1	30*
O=C1CCCC2=C1C(c1ccc(Br)cc1)c1c([nH]c(=S)[nH]c1=O)N2 (stereo not given)	-4	49*	-9	1	-13	0	38*
O=C(OC1CCOC1=O)c1ccc2ncsc2c1 (stereo not given)	4	39*	2	-4	5	4	2
COC(=O)[C@]12C[C@H](CC(=O)NCCCCc3ccccc3)C(=O)N(CCC3=CCCCC3)C1=C[C@H](C1CCCC1)O[C@@H]2C	·	3	·	3	2	·	·
CCCCCCCC(=O)OCC(O)CO (stereo not given)	2	0	-1	6	-7	9	·
COc1ccc(CCNC(=O)c2cnn3c(C(F)F)cc(C)nc23)cc1OC	2	30*	-1	-1	0	-4	0
C[n+]1c2n(c3ccccc31)N=C(c1ccc(Br)cc1)CS2	-8	57*	2	0	3	-2	2
COc1cccc(CN(C)C(=O)[C@H]2O[C@@H](n3cnc4c(=O)[nH]c(N)nc43)[C@H](O)[C@@H]2O)c1	·	-3	·	1	-1	4	·
N#C/C(=C\c1ccc(N2CCOCC2)c([N+](=O)[O-])c1)c1nc2ccccc2[nH]1	1	1	-5	7	4	-8	·
Cc1ccc(Cl)cc1NC(=O)CSc1sc2c(O)cc(=O)[nH]c2c1C#N	-16	15	0	-9	-23	6	·
CC(=O)Nc1ccc2[nH]c3ccccc3c2c1	-2	-2	-4	-3	0	5	·
O=C(NCCCN1CCOCC1)c1sc2cc(F)ccc2c1Cl	-3	-4	1	3	1	6	·
Cc1cc(O)ccc1Nc1nc(-c2sc(N)nc2C)cs1	26	34*	-3	16	5	-7	14
CS(=O)(=O)c1ccc2nc(N)sc2c1	5	0	-2	2	-2	-3	·

Screening data as filed in PubChem.
